Activity calls are given as the source filed them. The calls are words filed in the database; no cut-off is given here.
Experiments:
[1] = biological target: Mushroom tyrosinase (Agaricus bisporus, UniProt O42713+Q00024+C7FF04+C7FF05); test: Inhibition of diphenolase activity of mushroom tyrosinase using L-Dopa as substrate preincubated with substrate for 10 mins followed by enzyme addition and measured after 5 mins
In short: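 Diphenolase assay: sample (5–300 µM) with 1.25 mM L-DOPA in 0.05 M sodium acetate pH 6.8, preincubated 10 min at 25 °C; mushroom tyrosinase (333 U/mL stock) added last. Linear A475 rise followed up to 5 min; % inhibition, IC50 interpolated from dose-response curves; three replicates. Kojic acid standard at 8–35 µM.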

[2] = Antioxidant activity assessed as ABTS radical scavenging activity incubated in dark for 1 min; format: functional
In short: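 ABTS radical cation generated from 7 mM ABTS plus 2.45 mM potassium persulfate (final), held dark at room temperature 24 h, then diluted to A734 0.700 ± 0.02. Sample added, kept dark at room temperature 1 min; drop in A734 read against a Trolox standard curve.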

[3] = system: HeLa; test: Cytotoxicity against human HeLa cells assessed as cell viability at 4 to 10 uM measured after 48 hrs by MTT assay; format: cell-based; settings: dose 4-10 µM
In short: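 HeLa grown in DMEM with 10% FBS, 2 mM L-glutamine, penicillin/streptomycin, 37 °C, 5% CO2; seeded at 3 × 10^4/mL. Exposed 48 h to compound (4–100 µM in DMSO, DMSO-only control), then MTT (0.5 mg/mL final) 3 h at 37 °C, lysed in DMSO, OD 560 nm; mean ± SD of triplicates.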

[4] = biological target: T1, Mushroom tyrosinase (Agaricus bisporus) (UniProt O42713+Q00024+C7FF04+C7FF05); test: Potency index, ratio of kojic acid IC50 to test compound IC50 for diphenolase activity of mushroom tyrosinase using L-Dopa as substrate preincubated with substrate for 10 mins followed by enzyme addition and measured after 5 mins
[5] = biological target: T1, Mushroom tyrosinase (Agaricus bisporus); test: Noncompetitive inhibition of diphenolase activity of mushroom tyrosinase assessed as decrease in Vmax with constant Km at 2 to 8 uM using 0.6 to 5 mM L-dopa as substrate by Lineweaver-Burk double reciprocal plot analysis; settings: dose microM 2-8

IC50 [1] [µM] | SMILES | further results
4.03 | O=C(CCN1CCC(Cc2ccccc2)CC1)N1CCN(c2ccc(O)cc2)CC1 | –
57.5 | O=C(CCN1CCC(Cc2ccccc2)CC1)N1CCN(c2ccccc2)CC1 | –
80.86 | O=C(CN1CCC(Cc2ccccc2)CC1)N1CCN(c2ccccc2)CC1 | –
– | Cc1c(C)c2c(c(C)c1O)CCC(C)(C(=O)O)O2 (stereo not drawn) [TROLOX] | EC50 [2]: 13 µM
9.6 | O=C(CN1CCC(Cc2ccc(F)cc2)CC1)N1CCN(c2ccccc2)CC1 | –
23.36 | O=C(CCN1CCC(Cc2ccc(F)cc2)CC1)N1CCN(c2ccccc2)CC1 | –
6.06 | O=C(CCN1CCC(Cc2ccc(F)cc2)CC1)N1CCN(c2ccc(O)cc2)CC1 | –
4.49 | O=C(CN1CCC(Cc2ccc(F)cc2)CC1)N1CCN(c2ccc(O)cc2)CC1 | –

SMILES | IC50 [1] [µM] | further results
O=C(CN1CCC(Cc2ccccc2)CC1)N1CCN(c2ccc(O)cc2)CC1 | 3.8 | Activity [3]: Non-Toxic; Ratio IC50 [4]: 5; EC50 [2]: 18.1 µM; inhibition [5]: Active
